Laboratory results as given in ChEMBL document CHEMBL4304739, “Discovery of 3-(Indol-5-yl)-indazole Derivatives as Novel Myeloid Differentiation Protein 2/Toll-like Receptor 4 Antagonists for Treatment of Acute Lung Injury” (J Med Chem, 2019).
Activity calls are given as the source filed them.

Key:
[1] = biological target: Focal adhesion kinase 1 (Homo sapiens) (UniProt Q05397); experiment: Inhibition of wild-type human partial length FAK (D402 to R696 residues) expressed in bacterial expression system at 1 uM by Kinomescan method
Focal adhesion kinase 1 (Homo sapiens), sequence (Q05397 2-1052 limits assumed): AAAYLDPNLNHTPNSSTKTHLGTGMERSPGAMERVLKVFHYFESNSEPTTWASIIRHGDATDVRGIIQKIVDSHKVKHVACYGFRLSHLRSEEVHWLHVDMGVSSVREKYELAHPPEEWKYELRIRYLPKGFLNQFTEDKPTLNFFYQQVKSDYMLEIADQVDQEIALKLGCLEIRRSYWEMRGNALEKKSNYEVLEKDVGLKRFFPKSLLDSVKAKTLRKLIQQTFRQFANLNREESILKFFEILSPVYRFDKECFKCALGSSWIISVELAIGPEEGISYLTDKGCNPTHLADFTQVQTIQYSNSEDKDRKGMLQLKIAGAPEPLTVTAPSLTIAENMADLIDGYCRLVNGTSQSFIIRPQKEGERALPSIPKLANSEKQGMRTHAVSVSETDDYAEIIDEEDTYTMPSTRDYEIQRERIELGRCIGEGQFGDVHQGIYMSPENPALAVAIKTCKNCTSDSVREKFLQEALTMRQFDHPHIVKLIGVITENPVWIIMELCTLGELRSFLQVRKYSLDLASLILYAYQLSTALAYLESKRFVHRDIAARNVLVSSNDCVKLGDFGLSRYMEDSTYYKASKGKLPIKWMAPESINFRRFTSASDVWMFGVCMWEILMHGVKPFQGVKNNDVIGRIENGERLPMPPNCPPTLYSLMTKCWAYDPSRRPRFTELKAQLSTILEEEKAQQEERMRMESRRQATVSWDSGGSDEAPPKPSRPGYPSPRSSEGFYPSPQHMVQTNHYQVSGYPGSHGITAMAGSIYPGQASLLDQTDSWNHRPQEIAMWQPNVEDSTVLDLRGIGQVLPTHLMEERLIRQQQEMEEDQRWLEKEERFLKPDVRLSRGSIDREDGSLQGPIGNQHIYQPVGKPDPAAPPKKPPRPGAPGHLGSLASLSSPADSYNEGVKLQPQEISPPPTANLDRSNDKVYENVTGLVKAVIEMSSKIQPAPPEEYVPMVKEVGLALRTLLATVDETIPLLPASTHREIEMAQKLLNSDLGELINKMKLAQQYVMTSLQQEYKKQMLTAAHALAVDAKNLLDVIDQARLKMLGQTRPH
Outline: (§1)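 Binding-competition screen on the KINOMEscan platform, run by the provider, with the test compound at 1 μM. Readout is percent of control: (test signal − positive control signal)/(negative control signal − positive control signal) × 100. The DMSO negative control is set as 100% Ctrl and a control compound as 0% Ctrl. Lower values mean stronger hits.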

[2] = system: Mast/stem cell growth factor receptor Kit (Homo sapiens), P10721 [V559D,T670I]; experiment: Inhibition of human partial length KIT V559D/T670I double mutant (Y545 to D952 residues) expressed in bacterial expression system at 1 uM by Kinomescan method
Mast/stem cell growth factor receptor Kit (Homo sapiens), P10721 [V559D,T670I], sequence (P10721 whole entry V559D/T670I, the tested form may be a part): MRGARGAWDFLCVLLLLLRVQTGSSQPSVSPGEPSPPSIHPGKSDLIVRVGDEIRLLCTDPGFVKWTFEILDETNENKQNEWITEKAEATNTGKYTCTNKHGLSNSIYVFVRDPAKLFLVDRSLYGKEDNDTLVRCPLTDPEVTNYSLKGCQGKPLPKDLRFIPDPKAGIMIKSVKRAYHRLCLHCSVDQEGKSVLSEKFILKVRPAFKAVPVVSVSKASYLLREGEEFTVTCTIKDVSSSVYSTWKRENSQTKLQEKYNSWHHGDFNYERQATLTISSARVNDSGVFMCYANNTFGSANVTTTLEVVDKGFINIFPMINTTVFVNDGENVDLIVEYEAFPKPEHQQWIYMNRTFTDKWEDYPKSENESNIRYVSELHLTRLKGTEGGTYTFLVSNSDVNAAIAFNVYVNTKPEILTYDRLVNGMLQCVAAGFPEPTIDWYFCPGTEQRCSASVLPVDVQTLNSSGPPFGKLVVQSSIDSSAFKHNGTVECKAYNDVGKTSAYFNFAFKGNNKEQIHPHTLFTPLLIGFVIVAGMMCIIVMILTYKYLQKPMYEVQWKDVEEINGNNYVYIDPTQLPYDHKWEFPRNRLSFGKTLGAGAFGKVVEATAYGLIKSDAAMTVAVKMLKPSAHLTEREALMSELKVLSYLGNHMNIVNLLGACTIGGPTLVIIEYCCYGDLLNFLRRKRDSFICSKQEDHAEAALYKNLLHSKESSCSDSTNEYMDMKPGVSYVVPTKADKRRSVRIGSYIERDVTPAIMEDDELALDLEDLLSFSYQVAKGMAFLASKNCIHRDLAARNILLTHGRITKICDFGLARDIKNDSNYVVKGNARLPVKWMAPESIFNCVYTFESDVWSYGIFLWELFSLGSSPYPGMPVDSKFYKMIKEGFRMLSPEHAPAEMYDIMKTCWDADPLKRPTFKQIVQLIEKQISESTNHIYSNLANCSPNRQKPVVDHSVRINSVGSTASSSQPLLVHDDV
Outline: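 KINOMEscan competition binding panel (98 kinases) run by the provider, compound screened once at 1 μM. Read-out is percent of control: [(test signal − positive control signal)/(negative control signal − positive control signal)] × 100. DMSO negative control sets 100% Ctrl and a control compound sets 0% Ctrl; lower values mean stronger hits.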

[3] = biological target: Mitogen-activated protein kinase 11 (Homo sapiens) (UniProt Q15759); experiment: Inhibition of wild-type human full length p38-beta (M1 to Q364 residues) expressed in bacterial expression system at 1 uM by Kinomescan method
Mitogen-activated protein kinase 11 (Homo sapiens), sequence (Q15759 whole entry, the tested form may be a part): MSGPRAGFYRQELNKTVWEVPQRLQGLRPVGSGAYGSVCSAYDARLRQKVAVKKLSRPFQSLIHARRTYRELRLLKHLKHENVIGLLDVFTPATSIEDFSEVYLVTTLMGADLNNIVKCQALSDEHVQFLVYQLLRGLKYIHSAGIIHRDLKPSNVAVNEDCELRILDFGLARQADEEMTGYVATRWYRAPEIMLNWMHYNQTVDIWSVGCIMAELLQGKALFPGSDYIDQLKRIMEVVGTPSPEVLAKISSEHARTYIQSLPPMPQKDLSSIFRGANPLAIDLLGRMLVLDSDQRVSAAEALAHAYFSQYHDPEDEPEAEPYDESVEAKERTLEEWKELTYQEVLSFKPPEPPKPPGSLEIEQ
Outline: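 KINOMEscan competition binding screen at 1 μM compound. Results reported as % of control = (test − positive control)/(DMSO negative control − positive control) × 100, where lower values mean stronger hits.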

[4] = biological target: Protein kinase C epsilon type (Homo sapiens) (UniProt Q02156); experiment: Inhibition of wild-type human partial length PRKCE (A378 to P737 residues) expressed in mammalian expression system at 1 uM by Kinomescan method; outline: as §1
Protein kinase C epsilon type (Homo sapiens), sequence (Q02156 whole entry, the tested form may be a part): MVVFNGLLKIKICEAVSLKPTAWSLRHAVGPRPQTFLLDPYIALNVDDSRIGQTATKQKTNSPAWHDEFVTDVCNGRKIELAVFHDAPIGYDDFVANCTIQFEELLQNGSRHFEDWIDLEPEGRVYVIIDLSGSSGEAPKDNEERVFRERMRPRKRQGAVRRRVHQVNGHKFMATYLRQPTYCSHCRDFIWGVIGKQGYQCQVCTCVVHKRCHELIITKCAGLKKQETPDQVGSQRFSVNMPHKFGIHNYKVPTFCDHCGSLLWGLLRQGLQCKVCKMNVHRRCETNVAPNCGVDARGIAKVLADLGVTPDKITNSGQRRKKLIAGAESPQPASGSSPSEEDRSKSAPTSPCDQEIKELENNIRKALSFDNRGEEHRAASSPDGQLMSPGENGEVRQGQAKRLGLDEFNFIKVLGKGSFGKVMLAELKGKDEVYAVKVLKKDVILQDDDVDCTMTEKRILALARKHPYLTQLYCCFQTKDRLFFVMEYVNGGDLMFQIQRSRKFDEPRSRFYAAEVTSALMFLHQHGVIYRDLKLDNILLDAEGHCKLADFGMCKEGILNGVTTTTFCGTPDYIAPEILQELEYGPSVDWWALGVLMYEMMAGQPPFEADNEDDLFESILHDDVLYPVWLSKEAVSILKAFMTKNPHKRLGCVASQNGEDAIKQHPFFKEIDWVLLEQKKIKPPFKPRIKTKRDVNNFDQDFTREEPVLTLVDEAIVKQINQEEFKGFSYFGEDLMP

[5] = biological target: RAF proto-oncogene serine/threonine-protein kinase (Homo sapiens) (UniProt P04049); experiment: Inhibition of wild-type human partial length RAF1 (I330 to T640 residues) expressed in bacterial expression system at 1 uM by Kinomescan method; outline: as §1
RAF proto-oncogene serine/threonine-protein kinase (Homo sapiens), sequence (P04049 whole entry, the tested form may be a part): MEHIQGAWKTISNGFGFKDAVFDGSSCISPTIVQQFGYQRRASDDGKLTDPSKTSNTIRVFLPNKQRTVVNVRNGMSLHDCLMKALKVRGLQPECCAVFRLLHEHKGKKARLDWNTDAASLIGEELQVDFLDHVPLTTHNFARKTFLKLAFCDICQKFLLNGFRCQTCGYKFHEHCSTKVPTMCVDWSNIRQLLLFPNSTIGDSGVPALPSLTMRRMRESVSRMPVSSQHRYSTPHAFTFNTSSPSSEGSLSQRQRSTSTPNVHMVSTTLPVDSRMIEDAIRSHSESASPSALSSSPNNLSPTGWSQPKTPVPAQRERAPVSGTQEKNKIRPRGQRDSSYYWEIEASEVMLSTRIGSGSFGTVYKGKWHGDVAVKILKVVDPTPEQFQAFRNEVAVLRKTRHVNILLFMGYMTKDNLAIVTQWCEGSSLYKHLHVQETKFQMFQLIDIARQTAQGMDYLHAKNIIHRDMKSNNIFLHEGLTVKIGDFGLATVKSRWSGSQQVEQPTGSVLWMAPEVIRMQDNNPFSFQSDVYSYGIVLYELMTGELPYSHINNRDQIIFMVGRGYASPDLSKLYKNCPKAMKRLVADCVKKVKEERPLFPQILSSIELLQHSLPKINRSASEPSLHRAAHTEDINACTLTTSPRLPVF

Measured: inhibition

O=C(Nc1ccc2[nH]nc(-c3ccc4[nH]ccc4c3)c2c1)c1c(Cl)cccc1Cl
inactive: [1] | [2] | [3] | [4] | [5]
